Shown are actives, neighbours in structure and some others; about 3.2% of the full set was active somewhere.
DAGLB inhibitor = DAGLB lipase inhibitors, primary screen, biochemical, fluorescence, HTS. 0.059% of 340,000 active. Diacylglycerol lipase-beta (Homo sapiens), Q8NCG7. inhibition, % at 5.17 µM. AID 504411, 2011. HEK293T DAGLB membrane lysate, EnzChek fluorogenic substrate; in the data active = inhibition above about 34%;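 note: 0% = enzyme with vehicle and 100% = wells lacking enzyme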
Target sequence (Q8NCG7 whole entry, looked up): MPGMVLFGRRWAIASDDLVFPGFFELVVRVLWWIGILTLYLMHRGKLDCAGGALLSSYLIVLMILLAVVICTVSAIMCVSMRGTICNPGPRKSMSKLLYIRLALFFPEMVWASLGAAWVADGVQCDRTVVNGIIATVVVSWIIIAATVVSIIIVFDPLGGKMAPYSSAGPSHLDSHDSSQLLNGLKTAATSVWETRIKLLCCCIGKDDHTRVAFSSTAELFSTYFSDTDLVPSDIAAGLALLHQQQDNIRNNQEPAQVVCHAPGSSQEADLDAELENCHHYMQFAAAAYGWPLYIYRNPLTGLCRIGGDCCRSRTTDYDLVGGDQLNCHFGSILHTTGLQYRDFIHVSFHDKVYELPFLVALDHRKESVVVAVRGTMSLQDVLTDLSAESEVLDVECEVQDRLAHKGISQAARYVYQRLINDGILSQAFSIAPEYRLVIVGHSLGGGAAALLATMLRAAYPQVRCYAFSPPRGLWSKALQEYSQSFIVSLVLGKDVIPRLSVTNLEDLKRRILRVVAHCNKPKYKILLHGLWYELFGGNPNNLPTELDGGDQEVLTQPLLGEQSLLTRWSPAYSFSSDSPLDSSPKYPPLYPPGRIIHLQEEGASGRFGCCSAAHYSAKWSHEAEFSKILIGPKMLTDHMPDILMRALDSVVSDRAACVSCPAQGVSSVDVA
PRMT1 FP inh = PRMT1 methyltransferase inhibitors, primary screen, biochemical, fluorescence polarization; recombinant PRMT1, activity-based probe fluorescence polarization; 1.3% of 370,000 active; Protein arginine N-methyltransferase 1 (Homo sapiens), Q99873; inhibition, % at 2.79 µM;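 active = inhibition above about 21% made by adding two undisclosed values, limit read from the data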
LEDGF integ inh = blockers of LEDGF/p75-dependent integrase strand transfer – biochemical, TR-FRET, high throughput, primary screen | HIV-1 integrase (with human LEDGF/p75) | TR-FRET IN-LEDGF/p75 DNA integration, Eu/Cy5 | inhibition, % at 3.7 µM | 0.64% of 370,000 active | AID 743269, 2014;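 active = inhibition above the screen-wide mean plus 3 SD, cut at about 13% in these data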;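 note: signal is the Cy5 over europium emission ratio at 671 and 618 nm; 0% = plate median of compound wells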
rCAG RNA binder = binders of r(CAG) RNA repeats, primary screen, biochemical, fluorescence; r(CAG) RNA repeat, TO-PRO-1 dye displacement fluorescence; inhibition, % at 3 µM; 1.3% of 370,000 active;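 active = inhibition above the plate cutoff, the mean of all test compounds on that plate plus 3 SD, cut at about 35% in these data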;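 note: 0% = DMSO alone and 100% = 100 µM mitoxantrone as full dye displacement; higher means more dye released from RNA so lower well fluorescence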
ABHD4 inh = ABHD4 inhibitors, primary screen, biochemical, fluorescence polarization, mouse. AID 720543, 2013. 0.54% of 370,000 active. inhibition, % at 8.92 µM. (Lyso)-N-acylphosphatidylethanolamine lipase (Mus musculus), Q8VD66. purified mABHD4, FP-Rh probe fluorescence polarization;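 active = inhibition exceeding the mean over every tested compound plus 3 SD, cut at about 30% in these data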;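 note: 0% = plate median of compound wells and 100% = S159A mutant with DMSO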
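Material: mouse ABHD4 enzyme, wild type; Benchmarks: S159A mutant high control, sample median low control; Buffer or medium: HEPES pH 7.0, NaCl, Pluronic buffer; Signal: fluorescence polarization; Read-out: percent inhibition of probe binding, normalized to plate controls; Timing: pre-incubation 45 min, probe exposure 60 min, at 25 °C; Dosing: 8.92 µM, single dose.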
HTRA1 inh = HTRA1 serine protease inhibitors, primary screen, biochemical, fluorescence polarization, HTS. recombinant HTRA1, FP-rhodamine activity-based probe. 0.5% of 340,000 active. Q92743. inhibition, % at 5.96 µM; in the data active = inhibition above about 36%;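 note: 0% = enzyme with DMSO and 100% = wells lacking enzyme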
rCAG bind conf = small molecules binding CAG repeat RNA – biochemical, fluorescence, confirmation. inhibition, % at 3 µM. r(CAG) RNA repeat, TO-PRO-1 dye displacement fluorescence. shares compounds with rCAG RNA binder. 70% of 4,300 active;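 active = inhibition above a per-plate cutoff, the mean inhibition of sample wells plus 3 SD, cut at about 35% in these data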;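 note: loss of TO-PRO-1 fluorescence as compound displaces dye from 1x1 AA loop RNA; 0% = DMSO only wells and 100% = 100 µM mitoxantrone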
dCAG dye counter = displacement of TO-PRO-1 from CAG DNA duplex, counter-screen for rCAG RNA repeat binder project, biochemical, fluorescence, TO-PRO-1 dye, d(CAG) DNA oligo; shares compounds with rCAG RNA binder; d(CAG) DNA oligo TO-PRO-1 dye displacement; inhibition, % at 3 µM; 94% of 4,300 active; AID 652068, 2013;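 active = inhibition above its plate's cutoff, the mean test-well inhibition plus 3 SD, cut at about 4.8% in these data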;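 note: 0% = DNA dye mix with DMSO and 100% = 100 µM mitoxantrone; hits displace the dye from DNA and so lower well fluorescence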
PRMT1 inh conf = PRMT1 methyltransferase inhibitors, confirmation, biochemical, fluorescence polarization, triplicate; AID 687036, 2013; shares compounds with PRMT1 FP inh; recombinant His-PRMT1, activity-based probe fluorescence polarization; 42% of 3,300 active; inhibition, % at 2.79 µM;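 active = mean inhibition across replicates above the hit cutoff derived for the earlier primary screen, cut at about 22% in these data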
* marks the source's active call; other numbers are inactive results; nt = no result shown.

SMILES	DAGLB inhibitor	PRMT1 FP inh	LEDGF integ inh	rCAG RNA binder	ABHD4 inh	HTRA1 inh	rCAG bind conf	dCAG dye counter	PRMT1 inh conf
COc1cc([N+](=O)[O-])c2ncsc2c1	0	12	-1	4	-3	2	nt	nt	nt
CCCCc1ccc(S(=O)(=O)NC(=O)C2(C)CCN2C(=O)Cc2ccccc2)cc1 (configuration not stated)	nt	-1	5	39*	-2	nt	29	4.8*	nt
O=C(CCNC(=O)c1ccccc1)NCCCc1ccccc1	1	2	-6	1	1	0	nt	nt	nt
Cc1ccc(CCNC(=O)C2CCN(S(=O)(=O)c3ccc4nc5c(c(C(=O)O)c4c3)CCCC5)CC2)cc1	2	8	0	50*	12	-10	32	9.0*	nt
Cc1cccc(C(=O)NCC(=O)N2CCN(c3ccccn3)CC2)c1	-4	-2	2	-2	-6	-6	nt	nt	nt
COC(=O)c1cccc(NC(=O)Cc2ccsc2)c1	1	-8	4	-1	-1	-4	nt	nt	nt
Cc1ccc(C2(C)NC(=O)N(CC(=O)Nc3nc(-c4ccccn4)cs3)C2=O)cc1 (configuration not stated)	4	26*	1	2	-27	-2	nt	nt	38*
O=C1NC(=S)S/C1=C\c1ccc(SCc2ccccc2)o1	14	64*	43*	82*	-16	-32	79*	43*	15
CCCSc1nnc(NC(=O)CSc2sc3c(O)cc(=O)[nH]c3c2C#N)s1	21	34*	8	65*	0	-29	80*	46*	15
CCOC(=O)c1c(/N=C/c2cc([N+](=O)[O-])ccc2O)sc(C)c1C	0	29*	5	65*	-19	1	9	7.2*	-2
COc1ccc(CN2C(=O)c3ccccc3C2=O)cc1C(=O)Nc1ccc(C)cc1C	-1	1	-3	-1	0	2	nt	nt	nt
COc1ccccc1N1C(=O)CC(Sc2nc(C)cc(C)n2)C1=O (configuration not stated)	0	5	1	-1	3	-1	nt	nt	nt
CCN(CC)c1nc(N)c2c(N)nc3c(c2c1C#N)CC(c1ccccc1)O3 (configuration not stated)	-1	3	-1	27	8	-2	nt	nt	nt
Cc1c(O)nc(SCC(=O)Nc2ccc3c4c(cccc24)CC3)n(-c2ccccc2)c1=O	6	29*	0	39*	10	-4	25	9.2*	23*
O=C(CSc1ccc(-c2ccco2)nn1)c1ccc(F)cc1	1	54*	5	37*	22	21	9	4	13
CCN1C(c2ccccc2)=C(c2ccccc2)S/C1=C\C=C1/SC(=S)N(C)C1=O	14	6	-3	4	-64	-25	nt	nt	nt
COc1cc2c(cc1OC)C(c1ccccc1)N(C(=O)CCl)CC2 (configuration not stated)	1	2	3	-5	8	6	nt	nt	nt
O=C(O)c1cc(S(=O)(=O)Nc2ccccc2Cc2ccccc2)ccc1Cl	9	0	3	21	-3	-6	nt	nt	nt
Cc1nc(Nc2nc(CSc3ccc(Cl)cc3)cc(=O)[nH]2)nc2ccccc12	0	5	-3	8	11	5	nt	nt	nt
CC(=O)N(\C=C/C=C/C=C1\Sc2ccccc2C1=O)c1ccccc1	16	46*	12	45*	-2	34	14	11*	26*
CCc1ccccc1NC1=NCC(=O)N1C1CCCC1	-1	4	-1	-1	7	5	nt	nt	nt
Cc1sc(Cc2nc(O)cs2)nc1-c1ccccc1	nt	58*	3	18	-1	nt	nt	nt	14
Cc1cc(N2CC(C(=O)O)CC2=O)ccc1Br (configuration not stated)	-1	-3	0	1	-2	7	nt	nt	nt
CCc1c(-c2ccc(Cl)cc2)ncn1CCc1ccccc1OC	nt	3	3	2	5	nt	nt	nt	nt
CNc1ccccc1C(=O)OC(C)C(=O)Nc1ccc(S(=O)(=O)N2CCCC2)cc1 (configuration not stated)	-2	3	2	7	-21	-35	nt	nt	nt
SMILES	DAGLB inhibitor	PRMT1 FP inh	LEDGF integ inh	rCAG RNA binder	ABHD4 inh	HTRA1 inh	rCAG bind conf	dCAG dye counter	PRMT1 inh conf
O=C(COC(=O)c1cc(-c2ccc(Cl)s2)nc2ccccc12)NCc1ccco1	6	30*	6	36*	-33	-57	15	6.6*	3
O=C(CN1C(=O)/C(=C/c2ccco2)SC1=S)Nc1ccc(O)c(C(=O)O)c1	17	50*	47*	88*	-29	3	82*	47*	31*
COc1cccc(S(=O)(=O)N(C)C[C@@H]2OCc3cnnn3CCCC(=O)N([C@@H](C)CO)C[C@@H]2C)c1	-4	-3	0	2	5	2	nt	nt	nt
O=C(O)c1ccccc1-n1c2ccccc2c2ccccc21	4	2	0	13	2	-2	nt	nt	nt
COc1ccc(N2C(=O)CC(Sc3n[nH]c(-c4cccc(C)c4)n3)C2=O)cc1 (configuration not stated)	nt	44*	3	7	3	nt	nt	nt	60*
COCC(C)n1c(C)cc(C(=O)COC(=O)c2cccn2C)c1C (configuration not stated)	-2	7	-4	3	-9	-4	nt	nt	nt
COc1ccc(Br)cc1C1CC(=O)N2CN(Cc3ccccc3)CSC2=C1C#N (configuration not stated)	3	25*	3	38*	-1	-18	30	13*	20

From PubChem BioAssay
